In ChEMBL document CHEMBL1132197, “Stereospecific synthesis, structure-activity relationship, and oral bioavailability of tetrahydropyrimidin-2-one HIV protease inhibitors” (J Med Chem, 1999):

What was measured:
[1] = biological target: Human immunodeficiency virus type 1 protease (Human immunodeficiency virus 1, UniProt Q72874); assay: Inhibition constant of HIV protease inhibitors
In short: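 HIV protease (HIVPR) inhibition constant was determined by monitoring cleavage of a fluorescent peptide substrate, with products separated and quantified by HPLC.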

[2] = tested on: MT2; assay: Antiviral activity by measuring its effect on the accumulation of viral RNA transcripts on infection of MT-2 cells with HIV-1 RF.; assay type: functional; details: Homo sapiens
In short: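 Viral RNA transcript accumulation read 3 days after HIV-1 RF infection of MT-2 cells. IC90 is the concentration cutting viral RNA by 90% versus an untreated infected culture. TC50 came from MTT dye reduction in uninfected MT-2 cultures grown 3 days with compound.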

Structure (SMILES)	Ki [1] [nM]	IC90 [2] [nM]
Nc1cccc(CN2C(=O)N[C@H](Cc3ccccc3)[C@H](O)[C@H]2CCc2ccccc2)c1	157	
NC(=O)c1cccc(CN2C(=O)N3C(Cc4ccccc4)[C@@H]3[C@@H](O)[C@H]2Cc2ccccc2)c1 (stereo not given in full)	320	
O=C1N(CC2CC2)[C@H](CCc2ccccc2)[C@@H](O)[C@@H](Cc2ccccc2)N1CC1CC1	9.8	
O=C1[C@@H](CCc2ccccc2)N(Cc2ccccc2)C(=O)N(Cc2ccccc2)[C@@H]1Cc1ccccc1	1500	
Cc1ccc(NC(=O)c2cccc(CN3C(=O)N(Cc4cccc(C(=O)Nc5ccc(C)cn5)c4)[C@H](Cc4ccccc4)[C@H](O)[C@H]3CCc3ccccc3)c2)nc1	0.08	26
O=C1N(Cc2ccc3ccccc3c2)[C@H](/C=C/c2ccccc2)[C@@H](O)[C@@H](Cc2ccccc2)N1Cc1ccc2ccccc2c1	280	
NC(=O)c1cccc(CN2C(=O)N(Cc3cccc(C(N)=O)c3)[C@H](Cc3ccc(F)c(F)c3)[C@H](O)[C@H]2CCc2ccc(F)c(F)c2)c1	0.15	90
N#Cc1cc(CN2C(=O)N(Cc3ccc(F)c(C#N)c3)[C@H](Cc3ccccc3)[C@H](O)[C@H]2CCc2ccccc2)ccc1F	230	
[N-]=[N+]=N[C@@H](Cc1ccccc1)[C@@H]1[C@@H](O)[C@@H](Cc2ccccc2)N(Cc2ccc3ccccc3c2)C(=O)N1Cc1ccc2ccccc2c1	330	
N#Cc1cc(CN2C(=O)N[C@H](CCc3ccccc3)[C@@H](O)[C@H]2Cc2ccccc2)ccc1F	110	
N=C(NO)c1cc(CN2C(=O)N(Cc3ccc(F)c(C(=N)NO)c3)[C@H](Cc3ccccc3)[C@H](O)[C@H]2CCc2ccccc2)ccc1F	0.06	51
N#Cc1cccc(CN2C(=O)N[C@H](CCc3ccccc3)[C@@H](O)[C@H]2Cc2ccccc2)c1	15	
N#Cc1cccc(CN2C(=O)N(Cc3cccc(C#N)c3)[C@H](Cc3ccccc3)[C@H](O)[C@H]2CCc2ccccc2)c1		1600
O=C1N(Cc2ccc3c[nH]nc3c2)[C@H](CCc2ccccc2)[C@@H](O)[C@@H](Cc2ccccc2)N1Cc1ccc2c[nH]nc2c1	0.06	32
O=C1N(CC2CC2)[C@H]([C@@H](O)Cc2ccccc2)[C@@H](O)[C@@H](Cc2ccccc2)N1CC1CC1	410	
O=C1N[C@H](CCc2ccccc2)[C@@H](O)[C@@H](Cc2ccccc2)N1Cc1cccc(O)c1	2.6	4800
N/C(=N\O)c1cccc(CN2C(=O)N3C(Cc4ccccc4)[C@@H]3[C@@H](O)[C@H]2Cc2ccccc2)c1 (stereo not given in full)	12	
Nc1[nH]nc2ccc(CN3C(=O)N(Cc4ccc5n[nH]c(N)c5c4)[C@H](Cc4ccccc4)[C@H](O)[C@H]3CCc3ccccc3)cc12	0.03	383
Nc1cc(CN2C(=O)N(Cc3ccc(F)c(N)c3)[C@H](Cc3ccccc3)[C@H](O)[C@H]2CCc2ccccc2)ccc1F		36

Structure (SMILES)	Ki [1] [nM]	IC90 [2] [nM]
O=C1N(Cc2ccccc2)[C@H](/C=C/c2ccccc2)[C@@H](O)[C@@H](Cc2ccccc2)N1Cc1ccccc1	460	
N/C(=N\O)c1cc(CN2C(=O)N[C@H](CCc3ccccc3)[C@@H](O)[C@H]2Cc2ccccc2)ccc1F	1.4	3780
Nc1ccc(CN2C(=O)N(Cc3ccc(N)c(F)c3)[C@H](Cc3ccccc3)[C@H](O)[C@H]2CCc2ccccc2)cc1F		539
NC(=O)c1cccc(CN2C(=O)N[C@H](CCc3ccccc3)[C@@H](O)[C@H]2Cc2ccccc2)c1	5.6	
NC(=O)c1cc(CN2C(=O)N[C@H](CCc3ccccc3)[C@@H](O)[C@H]2Cc2ccccc2)ccc1F	14	
NC(=O)c1cccc(CN2C(=O)N(Cc3cccc(C(N)=O)c3)[C@H](Cc3ccccc3)[C@H](O)[C@H]2CCc2ccccc2)c1	0.09	
Cc1n[nH]c2ccc(CN3C(=O)N(Cc4cccc(N)c4)[C@H](Cc4ccccc4)[C@H](O)[C@H]3CCc3ccccc3)cc12	0.13	32
Nc1[nH]nc2ccc(CN3C(=O)N(Cc4ccccc4)[C@H](CCc4ccccc4)[C@@H](O)[C@H]3Cc3ccccc3)cc12	0.28	126
Nc1cccc(CN2C(=O)N[C@H](CCc3ccccc3)[C@@H](O)[C@H]2Cc2ccccc2)c1	6.2	4330
O=C1N(Cc2ccccc2)C[C@@H](O)[C@@H](Cc2ccccc2)N1Cc1ccccc1	2400	
Nc1[nH]nc2ccc(CN3C(=O)N(Cc4ccccc4)[C@H](Cc4ccccc4)[C@H](O)[C@H]3CCc3ccccc3)cc12	0.65	71
O=C1N[C@H](Cc2ccccc2)[C@H](O)[C@H]2C(Cc3ccccc3)N12 (stereo not given in full)	3000	
O=C1N[C@H](Cc2ccccc2)[C@H](O)[C@@H](CCc2ccccc2)N1Cc1ccc2[nH]ncc2c1	44	
N=C(NO)c1cccc(CN2C(=O)N(Cc3cccc(C(=N)NO)c3)[C@H](Cc3ccc(F)cc3)[C@H](O)[C@H]2CCc2ccc(F)cc2)c1	0.02	49
Nc1[nH]nc2ccc(CN3C(=O)N[C@H](CCc4ccccc4)[C@@H](O)[C@H]3Cc3ccccc3)cc12	0.38	549
O=C1N[C@H](CCc2ccccc2)[C@@H](O)[C@@H](Cc2ccccc2)N1Cc1ccc2[nH]ncc2c1	1.2	590
NC(=O)c1cccc(CN2C(=O)N(Cc3cccc(C(N)=O)c3)[C@H](Cc3ccc(F)cc3)[C@H](O)[C@H]2CCc2ccc(F)cc2)c1	0.31	35
Nc1cccc(CN2C(=O)N(Cc3ccc4[nH]nc(N)c4c3)[C@H](CCc3ccccc3)[C@@H](O)[C@H]2Cc2ccccc2)c1	0.1	53
N#Cc1cccc(CN2C(=O)N3C(Cc4ccccc4)[C@@H]3[C@@H](O)[C@H]2Cc2ccccc2)c1 (stereo not given in full)	2400	

Structure (SMILES)	Ki [1] [nM]	IC90 [2] [nM]
O=C(Nc1nccs1)c1cccc(CN2C(=O)N(Cc3cccc(C(=O)Nc4nccs4)c3)[C@H](Cc3ccccc3)[C@H](O)[C@H]2CCc2ccccc2)c1	0.03	31
Nc1cccc(CN2C(=O)N(Cc3ccc4[nH]ncc4c3)[C@H](CCc3ccccc3)[C@@H](O)[C@H]2Cc2ccccc2)c1	0.1	16
O=C1N(Cc2cccc(CO)c2)[C@H]([C@@H](Br)Cc2ccccc2)[C@@H](O)[C@@H](Cc2ccccc2)N1Cc1cccc(CO)c1	11	2100
N#Cc1cccc(CN2C(=O)N(Cc3cccc(C#N)c3)[C@H](Cc3ccc(F)cc3)[C@H](O)[C@H]2CCc2ccc(F)cc2)c1	14	1560
Nc1cccc(CN2C(=O)N(Cc3ccc4[nH]ncc4c3)[C@H](Cc3ccccc3)[C@H](O)[C@H]2CCc2ccccc2)c1	0.08	13
O=C1N(Cc2ccccc2)[C@H](CCc2ccccc2)[C@@H](O)[C@@H](Cc2ccccc2)N1Cc1ccccc1		2800
NC(=O)c1cccc(CN2C(=O)N(Cc3cccc(N)c3)[C@H](Cc3ccccc3)[C@H](O)[C@H]2CCc2ccccc2)c1	0.06	24
N=C(NO)c1cccc(CN2C(=O)N(Cc3cccc(C(=N)NO)c3)[C@H](Cc3ccc(F)c(F)c3)[C@H](O)[C@H]2CCc2ccc(F)c(F)c2)c1	0.01	117
N#Cc1cc(CN2C(=O)N(Cc3ccccc3)[C@H](Cc3ccccc3)[C@H](O)[C@H]2CCc2ccccc2)ccc1F	33	
O=C(O)c1cccc(CN2C(=O)N(Cc3cccc(C(=O)O)c3)[C@H](Cc3ccccc3)[C@H](O)[C@H]2CCc2ccccc2)c1	0.87	
N#Cc1cc(CN2C(=O)N(Cc3ccccc3)[C@H](CCc3ccccc3)[C@@H](O)[C@H]2Cc2ccccc2)ccc1F	40	
N/C(=N\O)c1cccc(CN2C(=O)N(CC3CC3)[C@H](CCc3ccccc3)[C@@H](O)[C@H]2Cc2ccccc2)c1	0.48	36
O=C1N(Cc2ccccc2)[C@H]([C@@H](Br)Cc2ccccc2)[C@@H](O)[C@@H](Cc2ccccc2)N1Cc1ccccc1	185	
N/C(=N\O)c1cccc(CN2C(=O)N(Cc3cccc(N)c3)[C@H](Cc3ccccc3)[C@H](O)[C@H]2CCc2ccccc2)c1	0.02	17
NC(=O)c1cc(CN2C(=O)N(Cc3ccc(F)c(C(N)=O)c3)[C@H](Cc3ccccc3)[C@H](O)[C@H]2CCc2ccccc2)ccc1F		490
Nc1noc2ccc(CN3C(=O)N(Cc4ccc5onc(N)c5c4)[C@H](Cc4ccccc4)[C@H](O)[C@H]3CCc3ccccc3)cc12	0.41	132
Cc1n[nH]c2ccc(CN3C(=O)N(Cc4ccc5[nH]nc(C)c5c4)[C@H](Cc4ccccc4)[C@H](O)[C@H]3CCc3ccccc3)cc12	0.1	18
N#Cc1cccc(CN2C(=O)N(Cc3cccc(N)c3)[C@H](Cc3ccccc3)[C@H](O)[C@H]2CCc2ccccc2)c1	1.6	565
CNc1cccc(CN2C(=O)N(Cc3cccc(NC)c3)[C@H](Cc3ccccc3)[C@H](O)[C@H]2CCc2ccccc2)c1		328
